In experiment [1] the test system is Mycobacterium tuberculosis. Briefly: Antibacterial activity against Mycobacterium tuberculosis 103471. Type of experiment: functional. The gist of the method:
(§1)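 MIC by serial 2-fold tube dilution. Compound DMSO stocks were filter-sterilised (0.2 µm) and diluted in water. Tubes were inoculated with 10⁵–10⁶ CFU/mL of each mycobacterium and incubated at 37 °C for 3–21 days. Each run included a drug-free control tube. Values are in µg/mL.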

Experiment [2] has as its system Mycolicibacterium smegmatis. Description: Antibacterial activity against Mycobacterium smegmatis. In kind it is functional. In a few lines:
as §1

The subject of experiment [3] is Vero. Briefly: Protection index, cytotoxicity against Vero cell line/antibacterial activity against Mycobacterium tuberculosis 103471. In kind it is functional. In a few lines:
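Protection index is the ratio of Vero-cell MNTD₅₀ (cell counts after 5-day exposure) to the MIC against M. tuberculosis CIP 103471. The MIC came from 2-fold tube dilution, inoculum 10⁵–10⁶ CFU/mL, 37 °C.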

The test system of another experiment is Mycobacterium marinum. Briefly: Antibacterial activity against Mycobacterium marinum. Type of experiment: functional. The gist of the method: as §1
The next experiment relates to Mycobacterium avium. Description: Antibacterial activity against Mycobacterium avium. Type of experiment: functional. In a few lines: as §1
The test system of experiment [4] is Vero. Briefly: Cytotoxicity against Vero cell line. Type of experiment: functional, Chlorocebus sabaeus. In a few lines: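 Vero cells were cultured for 24 h, then the medium was replaced with medium holding decreasing compound concentrations. After 5 days the cells were trypsinised and counted in a Neubauer chamber, in triplicate. MNTD₅₀ (µg/mL) is the concentration that decreased cell multiplication by less than 50% of control.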

Values after ≈ are worked out from the molar mass of the structure shown.

The MIC is the least concentration at which growth counts as inhibited. Read a low MIC as inhibition by little substance. Take `Cc1ccccc1-c1cc(CN2CCSCC2)c(C)n1-c1ccc(F)cc1`: the MIC in experiment [1] is 4 µg/mL (≈ 10.5 µM); in experiment [2], more than 16 µg/mL; with Mycobacterium marinum, more than 16 µg/mL; against Mycobacterium avium, 8 µg/mL (≈ 21 µM). Also, the PI in the experiment with Vero [3] is listed as 2. Besides, the “Maximal non-toxic dose 50” value in the experiment with Vero [4] was found to be 8 µg/mL.

As to `Cc1c(CN2CCSCC2)cc(-c2ccc(F)cc2)n1-c1ccc(F)cc1F`, the MIC in experiment [1] is 2 µg/mL (≈ 4.97 µM); in experiment [2], more than 16 µg/mL; against Mycobacterium marinum it was 16 µg/mL (≈ 39.8 µM); against Mycobacterium avium it was 16 µg/mL (≈ 39.8 µM). In the experiment on Vero [3], this compound registered a PI of 8. Besides, the “Maximal non-toxic dose 50” value in the experiment on Vero [4] is 16 µg/mL.

With `Cc1c(CN2CCN(C)CC2)cc(-c2ccc(Cl)cc2Cl)n1-c1ccc(F)cc1`, the minimum inhibitory concentration (MIC) in experiment [1] was 8 µg/mL (≈ 18.5 µM); in experiment [2], more than 16 µg/mL; against Mycobacterium marinum, more than 16 µg/mL; with Mycobacterium avium it was 2 µg/mL (≈ 4.63 µM). The PI with Vero [3] is listed as 2. Moreover, the “Maximal non-toxic dose 50” value with Vero [4] turned out to be 16 µg/mL.

Regarding `Cc1c(CN2CCN(C)CC2)cc(-c2ccccc2Cl)n1-c1ccc(F)cc1`, the MIC in experiment [1] is 8 µg/mL (≈ 20.1 µM); in experiment [2] it was more than 16 µg/mL; with Mycobacterium marinum, more than 16 µg/mL; against Mycobacterium avium, 16 µg/mL (≈ 40.2 µM). In the experiment with Vero [3], the PI stood at 0.25. The “Maximal non-toxic dose 50” value in the experiment with Vero [4] was 2 µg/mL.

Regarding `Cc1c(CN2CCN(C)CC2)cc(-c2ccc(F)cc2)n1-c1ccc(Cl)cc1Cl`, the MIC was 4 µg/mL (≈ 9.25 µM) in experiment [1], more than 16 µg/mL in experiment [2], 8 µg/mL (≈ 18.5 µM) against Mycobacterium marinum and 4 µg/mL (≈ 9.25 µM) against Mycobacterium avium. The PI in the experiment with Vero [3] is reported as 0.5. Besides, the “Maximal non-toxic dose 50” value in the experiment with Vero [4] worked out at 2 µg/mL.

With `Cc1c(CN2CCSCC2)cc(-c2ccc(F)cc2)n1-c1ccc(Cl)cc1Cl`, the MIC in experiment [1] amounted to 1 µg/mL (≈ 2.3 µM); in experiment [2], 16 µg/mL (≈ 36.7 µM); in the experiment on Mycobacterium marinum, 8 µg/mL (≈ 18.4 µM); with Mycobacterium avium, 2 µg/mL (≈ 4.59 µM). Further, the PI with Vero [3] turned out to be 4. In addition, the “Maximal non-toxic dose 50” value with Vero [4] amounted to 4 µg/mL.

In the case of `Cc1cccc(-n2c(-c3ccc(F)cc3)cc(CN3CCSCC3)c2C)c1`, the MIC in experiment [1] was 4 µg/mL (≈ 10.5 µM); in experiment [2], more than 16 µg/mL; with Mycobacterium marinum, more than 16 µg/mL; against Mycobacterium avium it was 16 µg/mL (≈ 42 µM). In addition, the PI in the experiment on Vero [3] is on record as 2. The “Maximal non-toxic dose 50” value with Vero [4] amounted to 8 µg/mL.

Regarding `Cc1c(CN2CCN(C)CC2)cc(-c2ccc(F)cc2)n1-c1ccc(F)cc1F`, the minimal inhibitory concentration (MIC) in experiment [1] was 16 µg/mL (≈ 40.1 µM); in experiment [2], more than 16 µg/mL; against Mycobacterium marinum, 16 µg/mL (≈ 40.1 µM); against Mycobacterium avium it was 16 µg/mL (≈ 40.1 µM). In the experiment on Vero [3], this compound showed a PI of 1. Moreover, in the experiment on Vero [4], the “Maximal non-toxic dose 50” value turned out to be 16 µg/mL.

As for `CN[C@@H]1[C@H](O[C@H]2[C@H](O[C@H]3[C@H](O)[C@@H](O)[C@H](N=C(N)N)[C@@H](O)[C@@H]3N=C(N)N)O[C@@H](C)[C@]2(O)C=O)O[C@@H](CO)[C@H](O)[C@H]1O` (stereo in doubt) [STREPTOMYCIN], the MIC in experiment [1] turned out to be 0.5 µg/mL (≈ 0.86 µM); in experiment [2], 8 µg/mL (≈ 13.8 µM); against Mycobacterium marinum, 32 µg/mL (≈ 55 µM); in the experiment with Mycobacterium avium, 8 µg/mL (≈ 13.8 µM). For the same compound, the PI in the experiment on Vero [3] is more than 128. For the same compound, in the experiment on Vero [4], the “Maximal non-toxic dose 50” value is more than 64 µg/mL.

On to `Cc1c(CN2CCN(C)CC2)cc(-c2ccc(F)cc2)n1-c1ccccc1F`, for which the MIC was 8 µg/mL (≈ 21 µM) in experiment [1], 0.3 µg/mL (≈ 0.786 µM) in experiment [2], more than 16 µg/mL in the experiment with Mycobacterium marinum and 16 µg/mL (≈ 41.9 µM) against Mycobacterium avium. Moreover, in the experiment with Vero [3], the PI came out at 1. For the same compound, the “Maximal non-toxic dose 50” value in the experiment on Vero [4] is 8 µg/mL.

As for `Cc1c(CN2CCN(C)CC2)cc(-c2ccc(F)cc2)n1-c1ccccc1Cl`, the MIC is 4 µg/mL (≈ 10.1 µM) in experiment [1], more than 16 µg/mL in experiment [2], more than 16 µg/mL against Mycobacterium marinum and more than 16 µg/mL in the experiment on Mycobacterium avium. In the experiment with Vero [3], this compound yielded a PI of 2. The “Maximal non-toxic dose 50” value with Vero [4] was determined as 8 µg/mL.

As for `Cc1c(CN2CCSCC2)cc(-c2ccc(Cl)cc2Cl)n1-c1ccc(F)cc1`, the MIC in experiment [1] was 2 µg/mL (≈ 4.59 µM); in experiment [2], more than 16 µg/mL; in the experiment with Mycobacterium marinum, more than 16 µg/mL; in the experiment with Mycobacterium avium, 4 µg/mL (≈ 9.19 µM). The compound also gave a PI with Vero [3] of 32. The “Maximal non-toxic dose 50” value in the experiment with Vero [4] stood at 64 µg/mL.
